# Assay results reported in ChEMBL document CHEMBL4813940, “Design, synthesis and biological evaluation of novel benzoxaborole derivatives as potent PDE4 inhibitors for topical treatment of atopic dermatitis” (Eur J Med Chem, 2021).
# Assays:
# [1] = Phototoxicity in albino guinea pig assessed as skin reaction score at 5 mg/kg topical treatment irradiated with 4.2 mw/cm2 UVA for 40 mins and measured after 24 hrs day of light irradiation by H and E staining based microscopic analysis; assay type: organism-based, Cavia porcellus; details: in vivo, topical_or_ocular
# Outline: (§1)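 Albino guinea pigs (250–300 g) were randomized into 5 groups. Four 2 cm × 2 cm depilated areas beside the spine were prepared 24 h before dosing, and 0.2 mL of test substance was applied. Animals were restrained and exposed to UVA for 40 min. Erythema, eschar and oedema were scored visually at 1, 24, 48 and 72 h. Skin taken at 72 h was formalin-fixed, H&E-stained and read by a pathologist.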
# Homo sapiens [2] = organism: Homo sapiens; assay: Selectivity index, ratio of IC50 for PDE10A (unknown origin) to IC50 for PDE4B (unknown origin)
# Homo sapiens [3] = organism: Homo sapiens; assay: Selectivity index, ratio of IC50 for PDE1B (unknown origin) to IC50 for PDE4B (unknown origin)
# [4] = Toxicity in Sprague-Dawley rat assessed as white blood cell count at 400 to 700 mg/kg, po for 14 days; assay type: organism-based; details: in vivo, 336 h, dose 400-700 mg/kg, time 14 day
# [5] = biological target: High affinity 3',5'-cyclic-AMP phosphodiesterase 7A (Homo sapiens, UniProt Q13946); assay: Inhibition of PDE7A (unknown origin)
# Sequence of High affinity 3',5'-cyclic-AMP phosphodiesterase 7A (Q13946 whole entry): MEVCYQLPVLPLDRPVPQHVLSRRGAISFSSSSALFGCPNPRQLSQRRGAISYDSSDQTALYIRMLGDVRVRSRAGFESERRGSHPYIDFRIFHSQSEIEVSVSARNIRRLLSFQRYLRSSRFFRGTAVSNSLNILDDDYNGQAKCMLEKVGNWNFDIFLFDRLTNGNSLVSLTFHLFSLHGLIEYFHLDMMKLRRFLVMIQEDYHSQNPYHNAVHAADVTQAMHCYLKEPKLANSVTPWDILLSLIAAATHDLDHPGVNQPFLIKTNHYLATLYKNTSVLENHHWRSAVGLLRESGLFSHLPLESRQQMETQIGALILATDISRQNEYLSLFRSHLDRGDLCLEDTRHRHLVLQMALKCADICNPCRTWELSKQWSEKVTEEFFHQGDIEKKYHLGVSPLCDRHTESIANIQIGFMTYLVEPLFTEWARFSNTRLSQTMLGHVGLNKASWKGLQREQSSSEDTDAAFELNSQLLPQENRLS
# Outline: (§2)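 Scintillation proximity assay of [3H]-cAMP or [3H]-cGMP hydrolysis to [3H]-AMP or [3H]-GMP. Enzyme was diluted to 1–2 nM in 50 mM Tris pH 7.5, 8.3 mM MgCl2 and 1.7 mM EGTA. Reaction was started by adding enzyme, test solution and radiolabelled substrate, then incubated at 30 °C for 30 min and stopped with SPA beads. Run in duplicate.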
# Mus musculus [6] = assay: Antiinflammatory activity against calcipotriol-induced atopic dermatitis mouse model assessed as swelling inhibition by measuring thickness of left ear at 30 mg/kg for 14 days (RVB = 0.26 +/- 0.01 mm); assay type: functional; details: time 14 day
# Outline: (§3)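 Ointment was applied to the dorsal side of the left ear twice daily (30 mg/kg) for 14 days; the normal group received ethanol. On day 17 the mice were anaesthetized with 10% chloral hydrate and ear thickness was measured with a micrometer. Percent inhibition of the inflammatory reaction was calculated against untreated animals.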
# [7] = Toxicity in Sprague-Dawley rat assessed as systemic toxicity at 700 mg/kg, po for 14 days; assay type: organism-based; details: in vivo, 336 h, time 14 day
# Outline: (§4)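 Healthy male and female Sprague-Dawley rats, 8-week-old, randomised to three groups of 6 males + 6 females. Vehicle 1% CMC-Na or 400 and 700 mg/kg given by oral gavage once daily for 14 days. Mortality and clinical signs checked daily; body weight on days 0, 7, 14. Isoflurane euthanasia, macroscopic necropsy, weights of liver, kidney, testis, thymus, heart and lung.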
# [8] = Toxicity in Sprague-Dawley rat assessed as spleen/brain index at 400 to 700 mg/kg, po for 14 days; assay type: organism-based; details: in vivo, 336 h, dose 400-700 mg/kg, time 14 day
# Outline: (§5)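 Sprague-Dawley rats, 8 weeks old, 6 male and 6 female per group. Dosed by oral gavage once daily for 14 days with 1% CMC-Na vehicle or 400 and 700 mg/kg. Animals were checked daily for mortality and clinical signs, with body weight recorded on days 0, 7 and 14. Rats were then euthanized under isoflurane, necropsied, and their organs weighed.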
# [9] = biological target: T1, 3',5'-cyclic-AMP phosphodiesterase 4B (Homo sapiens, UniProt Q07343); assay: Inhibition of PDE4B (unknown origin); outline: as §2
# T1 sequence (Q07343 whole entry): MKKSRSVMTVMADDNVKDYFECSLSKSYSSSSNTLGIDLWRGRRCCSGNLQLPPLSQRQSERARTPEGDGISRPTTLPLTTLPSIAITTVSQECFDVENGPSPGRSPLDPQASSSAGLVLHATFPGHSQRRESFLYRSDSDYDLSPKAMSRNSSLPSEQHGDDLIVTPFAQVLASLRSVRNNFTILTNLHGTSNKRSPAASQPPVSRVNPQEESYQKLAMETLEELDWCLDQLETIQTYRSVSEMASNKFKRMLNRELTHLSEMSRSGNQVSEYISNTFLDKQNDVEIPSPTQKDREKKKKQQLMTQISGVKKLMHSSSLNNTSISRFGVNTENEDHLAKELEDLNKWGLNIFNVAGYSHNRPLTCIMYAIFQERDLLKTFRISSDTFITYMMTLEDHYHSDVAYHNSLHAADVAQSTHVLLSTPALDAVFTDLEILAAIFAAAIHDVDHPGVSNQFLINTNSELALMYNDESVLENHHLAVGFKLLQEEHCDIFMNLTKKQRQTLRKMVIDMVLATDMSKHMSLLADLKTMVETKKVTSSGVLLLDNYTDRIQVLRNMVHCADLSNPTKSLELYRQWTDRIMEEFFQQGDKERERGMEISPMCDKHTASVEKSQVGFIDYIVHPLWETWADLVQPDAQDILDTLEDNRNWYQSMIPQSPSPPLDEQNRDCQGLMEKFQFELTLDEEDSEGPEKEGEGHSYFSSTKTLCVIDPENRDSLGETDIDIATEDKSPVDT
# Mus musculus [10] = assay: Antiinflammatory activity against calcipotriol-induced atopic dermatitis mouse model assessed as swelling inhibition by measuring thickness of right ear at 30 mg/kg for 14 days (RVB = 0.55 +/- 0.06 mm); assay type: functional; details: time 14 day; outline: as §3
# Homo sapiens [11] = organism: Homo sapiens; assay: Selectivity index, ratio of IC50 for PDE5A (unknown origin) to IC50 for PDE4B (unknown origin)
# [12] = Toxicity in Sprague-Dawley rat assessed as blood pressure at 400 to 700 mg/kg, po for 14 days; assay type: organism-based; details: in vivo, 336 h, dose 400-700 mg/kg, time 14 day
# [13] = Phototoxicity in albino guinea pig assessed as skin reaction score at 10 mg/kg topical treatment irradiated with 4.2 mw/cm2 UVA for 40 mins and measured after 24 hrs day of light irradiation by H and E staining based microscopic analysis; assay type: organism-based, Cavia porcellus; details: in vivo, topical_or_ocular; outline: as §1
# [14] = biological target: cAMP and cAMP-inhibited cGMP 3',5'-cyclic phosphodiesterase 10A (Homo sapiens, UniProt Q9Y233); assay: Inhibition of PDE10A (unknown origin); outline: as §2
# [15] = biological target: Dual specificity calcium/calmodulin-dependent 3',5'-cyclic nucleotide phosphodiesterase 1A (Homo sapiens, UniProt P54750); assay: Inhibition of PDE1A (unknown origin); outline: as §2
# [16] = Toxicity in Sprague-Dawley rat assessed as death at 700 mg/kg, po for 14 days; assay type: organism-based; details: in vivo, 336 h, time 14 day; outline: as §4
# [17] = Toxicity in Sprague-Dawley rat assessed as blood glucose at 400 to 700 mg/kg, po for 14 days; assay type: organism-based; details: in vivo, 336 h, dose 400-700 mg/kg, time 14 day
# Homo sapiens [18] = organism: Homo sapiens; assay: Selectivity index, ratio of IC50 for PDE2A (unknown origin) to IC50 for PDE4B (unknown origin)
# [19] = biological target: cGMP-specific 3',5'-cyclic phosphodiesterase (Homo sapiens, UniProt O76074); assay: Inhibition of PDE5A (unknown origin); outline: as §2
# [20] = biological target: T1, 3',5'-cyclic-AMP phosphodiesterase 4B; assay: Inhibition of PDE4B (unknown origin) assessed as hydrolysis of [3H]-cGMP into [3H]-GMP incubated for 30 mins by scintillation of proximity assay; details: in the assay text read “[3H]-cAMP into [3H]-AMP” for “[3H]-cGMP into [3H]-GMP”; outline: as §2
# Homo sapiens [21] = organism: Homo sapiens; assay: Selectivity index, ratio of IC50 for PDE3A (unknown origin) to IC50 for PDE4B (unknown origin)
# [22] = Toxicity in Sprague-Dawley rat assessed as AST at 400 to 700 mg/kg, po for 14 days; assay type: organism-based; details: in vivo, 336 h, dose 400-700 mg/kg, time 14 day
# [23] = Toxicity in Sprague-Dawley rat assessed as liver/brain index at 400 to 700 mg/kg, po for 14 days; assay type: organism-based; details: in vivo, 336 h, dose 400-700 mg/kg, time 14 day; outline: as §5
# Mus musculus [24] = assay: Antiinflammatory activity against PMA-induced ICR mouse ear oedema model assessed as reduction in ear swelling at 1 mg/ear topically administered and measured after 4 hrs; assay type: functional
# Outline: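 Male ICR mice, 8 weeks old. The sample was applied topically to the right ear at 1.0 mg/ear in ethanol before PMA. After 4 h the mice were killed by cervical dislocation and both ears were measured with a micrometer. Oedema was the thickness difference between the ears; inhibition was the percent reduction versus the model group.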
# [25] = biological target: Dual specificity calcium/calmodulin-dependent 3',5'-cyclic nucleotide phosphodiesterase 1B (Homo sapiens, UniProt Q01064); assay: Inhibition of PDE1B (unknown origin); outline: as §2
# Sequence of Dual specificity calcium/calmodulin-dependent 3',5'-cyclic nucleotide phosphodiesterase 1B (Q01064 whole entry): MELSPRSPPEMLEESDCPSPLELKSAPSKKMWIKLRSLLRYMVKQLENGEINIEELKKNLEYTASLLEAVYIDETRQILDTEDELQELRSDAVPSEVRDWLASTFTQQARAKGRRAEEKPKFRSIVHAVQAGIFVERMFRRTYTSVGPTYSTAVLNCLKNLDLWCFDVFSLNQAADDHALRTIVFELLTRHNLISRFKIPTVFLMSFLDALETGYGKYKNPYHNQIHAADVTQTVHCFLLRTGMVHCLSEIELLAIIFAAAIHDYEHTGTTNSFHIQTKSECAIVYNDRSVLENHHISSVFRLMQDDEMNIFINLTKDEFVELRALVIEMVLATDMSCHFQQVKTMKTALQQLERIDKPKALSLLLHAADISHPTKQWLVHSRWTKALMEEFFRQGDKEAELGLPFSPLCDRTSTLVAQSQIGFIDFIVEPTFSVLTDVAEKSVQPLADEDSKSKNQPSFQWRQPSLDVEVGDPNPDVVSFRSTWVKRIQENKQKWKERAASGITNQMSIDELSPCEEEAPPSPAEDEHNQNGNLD
# [26] = biological target: cGMP-dependent 3',5'-cyclic phosphodiesterase (Homo sapiens, UniProt O00408); assay: Inhibition of PDE2A (unknown origin); outline: as §2
# Sequence of cGMP-dependent 3',5'-cyclic phosphodiesterase (O00408 whole entry): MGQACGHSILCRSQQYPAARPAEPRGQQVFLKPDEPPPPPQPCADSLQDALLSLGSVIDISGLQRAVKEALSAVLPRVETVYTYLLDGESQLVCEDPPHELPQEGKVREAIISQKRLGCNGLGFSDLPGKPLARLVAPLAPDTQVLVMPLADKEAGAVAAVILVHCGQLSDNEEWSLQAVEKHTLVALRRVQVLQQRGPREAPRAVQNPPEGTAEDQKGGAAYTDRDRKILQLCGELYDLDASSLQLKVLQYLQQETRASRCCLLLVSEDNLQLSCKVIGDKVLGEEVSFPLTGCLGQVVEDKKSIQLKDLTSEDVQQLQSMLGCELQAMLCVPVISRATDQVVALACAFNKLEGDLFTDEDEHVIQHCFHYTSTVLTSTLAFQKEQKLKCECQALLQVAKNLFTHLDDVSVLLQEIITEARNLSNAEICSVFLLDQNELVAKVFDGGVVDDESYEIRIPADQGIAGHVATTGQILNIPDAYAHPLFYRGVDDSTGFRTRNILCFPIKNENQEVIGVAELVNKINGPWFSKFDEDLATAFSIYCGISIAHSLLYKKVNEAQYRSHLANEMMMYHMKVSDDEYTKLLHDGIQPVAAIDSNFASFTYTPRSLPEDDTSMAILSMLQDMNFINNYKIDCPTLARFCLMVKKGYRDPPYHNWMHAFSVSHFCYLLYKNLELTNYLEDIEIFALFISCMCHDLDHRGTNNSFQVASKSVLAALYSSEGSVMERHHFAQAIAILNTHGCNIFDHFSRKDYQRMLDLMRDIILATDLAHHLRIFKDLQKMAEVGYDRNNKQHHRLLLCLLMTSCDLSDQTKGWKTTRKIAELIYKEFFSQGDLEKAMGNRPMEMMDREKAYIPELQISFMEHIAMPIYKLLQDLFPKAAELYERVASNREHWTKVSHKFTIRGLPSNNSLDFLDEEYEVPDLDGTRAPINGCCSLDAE
# [27] = Phototoxicity in albino guinea pig assessed as skin reaction score at 24 mg/kg topical treatment irradiated with 4.2 mw/cm2 UVA for 40 mins and measured after 24 hrs day of light irradiation by H and E staining based microscopic analysis; assay type: organism-based, Cavia porcellus; details: in vivo, topical_or_ocular; outline: as §1
# Homo sapiens [28] = organism: Homo sapiens; assay: Selectivity index, ratio of IC50 for PDE3B (unknown origin) to IC50 for PDE4B (unknown origin)
# [29] = biological target: cGMP-inhibited 3',5'-cyclic phosphodiesterase 3A (Homo sapiens, UniProt Q14432); assay: Inhibition of PDE3A (unknown origin); outline: as §2
# Sequence of cGMP-inhibited 3',5'-cyclic phosphodiesterase 3A (Q14432 whole entry): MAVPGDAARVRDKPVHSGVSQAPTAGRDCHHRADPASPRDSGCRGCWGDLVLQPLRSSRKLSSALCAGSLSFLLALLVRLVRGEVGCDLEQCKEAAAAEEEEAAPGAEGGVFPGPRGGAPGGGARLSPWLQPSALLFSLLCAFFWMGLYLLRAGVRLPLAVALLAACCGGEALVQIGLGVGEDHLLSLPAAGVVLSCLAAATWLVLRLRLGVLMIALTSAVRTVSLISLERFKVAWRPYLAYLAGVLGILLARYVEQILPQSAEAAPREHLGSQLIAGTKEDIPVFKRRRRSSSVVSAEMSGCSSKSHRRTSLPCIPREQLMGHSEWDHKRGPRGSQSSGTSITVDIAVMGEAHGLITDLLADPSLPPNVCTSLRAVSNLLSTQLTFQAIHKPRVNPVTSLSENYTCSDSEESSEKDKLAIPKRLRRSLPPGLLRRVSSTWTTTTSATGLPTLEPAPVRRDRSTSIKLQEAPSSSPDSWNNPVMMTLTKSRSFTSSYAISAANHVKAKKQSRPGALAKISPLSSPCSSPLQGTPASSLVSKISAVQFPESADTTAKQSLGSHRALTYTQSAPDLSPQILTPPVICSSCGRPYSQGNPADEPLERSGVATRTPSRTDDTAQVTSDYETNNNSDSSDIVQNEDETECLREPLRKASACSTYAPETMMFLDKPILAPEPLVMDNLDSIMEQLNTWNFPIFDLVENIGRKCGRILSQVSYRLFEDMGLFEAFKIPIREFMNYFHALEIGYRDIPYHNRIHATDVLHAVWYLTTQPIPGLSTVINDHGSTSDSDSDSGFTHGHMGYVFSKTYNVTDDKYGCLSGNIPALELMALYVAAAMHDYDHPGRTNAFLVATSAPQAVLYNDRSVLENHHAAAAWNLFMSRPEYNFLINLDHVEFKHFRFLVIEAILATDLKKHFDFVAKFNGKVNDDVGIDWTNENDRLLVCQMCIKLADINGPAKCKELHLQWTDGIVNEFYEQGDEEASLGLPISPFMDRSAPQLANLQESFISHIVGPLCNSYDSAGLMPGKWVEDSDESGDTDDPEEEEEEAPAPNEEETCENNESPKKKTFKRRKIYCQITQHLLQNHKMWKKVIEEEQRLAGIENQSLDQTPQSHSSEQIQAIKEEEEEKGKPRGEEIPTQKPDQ
# Homo sapiens [30] = organism: Homo sapiens; assay: Selectivity index, ratio of IC50 for PDE1A (unknown origin) to IC50 for PDE4B (unknown origin)
# [31] = Phototoxicity in albino guinea pig assessed as infiltration of inflammatory cells at 10 mg/kg topical treatment irradiated with 4.2 mw/cm2 UVA for 40 mins and measured after 24 hrs day of light irradiation by H and E staining based microscopic analysis; assay type: organism-based, Cavia porcellus; details: in vivo, topical_or_ocular, in the assay text read “72 hrs” for “24 hrs”; outline: as §1
# Homo sapiens [32] = organism: Homo sapiens; assay: Selectivity index, ratio of IC50 for PDE7A (unknown origin) to IC50 for PDE4B (unknown origin)
# [33] = biological target: cGMP-inhibited 3',5'-cyclic phosphodiesterase 3B (Homo sapiens, UniProt Q13370); assay: Inhibition of PDE3B (unknown origin); outline: as §2
# Sequence of cGMP-inhibited 3',5'-cyclic phosphodiesterase 3B (Q13370 whole entry): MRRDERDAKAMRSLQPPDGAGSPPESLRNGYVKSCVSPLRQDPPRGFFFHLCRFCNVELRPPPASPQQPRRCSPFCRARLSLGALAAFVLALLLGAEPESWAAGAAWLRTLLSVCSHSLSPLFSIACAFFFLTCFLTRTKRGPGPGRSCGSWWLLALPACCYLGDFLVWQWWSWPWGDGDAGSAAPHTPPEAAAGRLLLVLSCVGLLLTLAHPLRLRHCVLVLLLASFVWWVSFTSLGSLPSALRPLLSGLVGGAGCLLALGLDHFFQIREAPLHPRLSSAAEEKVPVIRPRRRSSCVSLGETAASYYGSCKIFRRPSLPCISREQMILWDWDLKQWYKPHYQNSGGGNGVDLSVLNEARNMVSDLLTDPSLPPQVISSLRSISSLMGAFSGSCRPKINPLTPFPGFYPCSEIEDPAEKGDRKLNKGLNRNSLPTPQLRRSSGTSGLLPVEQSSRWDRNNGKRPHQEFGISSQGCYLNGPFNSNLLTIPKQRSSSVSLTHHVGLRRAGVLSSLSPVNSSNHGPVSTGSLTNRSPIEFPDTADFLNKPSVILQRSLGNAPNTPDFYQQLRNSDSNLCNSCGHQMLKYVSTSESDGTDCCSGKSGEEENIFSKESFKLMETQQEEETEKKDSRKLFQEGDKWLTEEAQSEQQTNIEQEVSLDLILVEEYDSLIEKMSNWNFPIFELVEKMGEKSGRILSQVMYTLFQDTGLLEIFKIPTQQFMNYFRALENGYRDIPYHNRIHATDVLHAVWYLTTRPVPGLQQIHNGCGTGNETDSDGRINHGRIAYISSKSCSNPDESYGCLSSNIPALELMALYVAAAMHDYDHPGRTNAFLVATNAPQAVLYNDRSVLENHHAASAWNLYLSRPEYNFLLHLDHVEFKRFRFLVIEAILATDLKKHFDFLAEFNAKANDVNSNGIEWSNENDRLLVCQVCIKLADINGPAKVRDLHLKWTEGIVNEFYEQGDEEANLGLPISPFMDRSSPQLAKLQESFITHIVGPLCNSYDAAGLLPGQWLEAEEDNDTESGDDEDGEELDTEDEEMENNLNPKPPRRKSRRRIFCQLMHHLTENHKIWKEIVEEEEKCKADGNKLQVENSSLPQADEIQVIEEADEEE
# [34] = Phototoxicity in albino guinea pig assessed as necrosis at 10 mg/kg topical treatment irradiated with 4.2 mw/cm2 UVA for 40 mins and measured after 24 hrs day of light irradiation by H and E staining based microscopic analysis; assay type: organism-based, Cavia porcellus; details: in vivo, topical_or_ocular, in the assay text read “72 hrs” for “24 hrs”; outline: as §1
# [35] = biological target: Dual specificity calcium/calmodulin-dependent 3',5'-cyclic nucleotide phosphodiesterase 1C (Homo sapiens, UniProt Q14123); assay: Inhibition of PDE1C (unknown origin)
# Outline: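 For PDE1A, PDE1B and PDE1C, the reaction buffer was also supplemented with 0.2 mM CaCl2 and […]. Otherwise the same SPA run as the other PDEs: [3H]-nucleotide hydrolysis at 30 °C for 30 min, in duplicate.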
# Mus musculus [36] = assay: Antiinflammatory activity against calcipotriol-induced atopic dermatitis mouse model assessed as swelling inhibition at 30 mg/kg for 14 days; assay type: functional; design: scale not given: the % may be the effect or the level left; details: time 14 day; outline: as §3
# [37] = Toxicity in Sprague-Dawley rat assessed as ALT at 400 to 700 mg/kg, po for 14 days; assay type: organism-based; details: in vivo, 336 h, dose 400-700 mg/kg, time 14 day
# Homo sapiens [38] = organism: Homo sapiens; assay: Selectivity index, ratio of IC50 for PDE1C (unknown origin) to IC50 for PDE4B (unknown origin)
# [39] = biological target: T1, 3',5'-cyclic-AMP phosphodiesterase 4B; assay: Inhibition of PDE4B (unknown origin) assessed as hydrolysis of [3H]-cAMP into [3H]-AMP incubated for 30 mins by scintillation of proximity assay
compound,measurement,setting,value
OB1OCc2cc(Oc3ccc4cc(C(F)(F)F)ccc4n3)ccc21,Activity,[1],Non-Toxic
same,Ratio IC50,Homo sapiens [2],10800
same,Ratio IC50,Homo sapiens [3],138
same,Activity,[4],Non-Toxic
same,IC50,[5],34.7 nM
same,Activity,Mus musculus [6],0.29 mm
same,Activity,[7],Non-Toxic
same,Activity,[8],Non-Toxic
same,IC50,[9],0.42 nM
same,Activity,Mus musculus [10],0.32 mm
same,Ratio IC50,Homo sapiens [11],1950
same,Activity,[12],Non-Toxic
same,Activity,[13],Non-Toxic
same,IC50,[14],4520 nM
same,IC50,[15],64.7 nM
same,Activity,[16],Non-Toxic
same,Activity,[17],Non-Toxic
same,Ratio IC50,Homo sapiens [18],286
same,IC50,[19],819 nM
same,IC50,[20],0.42 nM
same,Ratio IC50,Homo sapiens [21],19400
same,Activity,[22],Non-Toxic
same,Activity,[23],Non-Toxic
same,inhibition (INH),Mus musculus [24],65.85%
same,IC50,[25],58 nM
same,IC50,[26],120 nM
same,Activity,[27],Non-Toxic
same,Ratio IC50,Homo sapiens [28],17100
same,IC50,[29],8130 nM
same,Ratio IC50,Homo sapiens [30],154
same,Activity,[31],Non-Toxic
same,Ratio IC50,Homo sapiens [32],83
same,IC50,[33],7190 nM
same,Activity,[34],Non-Toxic
same,IC50,[35],866 nM
same,Activity,Mus musculus [36],73.33%
same,Activity,[37],Non-Toxic
same,Ratio IC50,Homo sapiens [38],2060
N#Cc1ccc2cc(Oc3ccc4c(c3)COB4O)ccc2c1,IC50,[20],25.5 nM
COC(=O)c1cccc2cc(Oc3ccc4c(c3)COB4O)ccc12,IC50,[20],21.9 nM
COC(=O)c1ccc2nc(Oc3ccc4c(c3)COB4O)ccc2c1,IC50,[20],10.8 nM
same,inhibition (INH),Mus musculus [24],54.72%
CC(=O)c1ccc2nc(Oc3ccc4c(c3)COB4O)ccc2c1,IC50,[39],3.57 nM
same,inhibition (INH),Mus musculus [24],34.09%
CCOC(=O)c1cccc2nc(Oc3ccc4c(c3)COB4O)ccc12,IC50,[39],17.3 nM
same,inhibition (INH),Mus musculus [24],57.69%
N#Cc1ccc(Oc2ccc3c(c2)COB3O)cc1 [CRISABOROLE],Ratio IC50,Homo sapiens [2],1480
same,Ratio IC50,Homo sapiens [3],271
same,IC50,[5],2030 nM
same,Activity,Mus musculus [6],0.29 mm
same,IC50,[9],70 nM
same,Activity,Mus musculus [10],0.37 mm
same,Ratio IC50,Homo sapiens [11],850
same,IC50,[14],97600 nM
same,IC50,[15],5600 nM
same,Ratio IC50,Homo sapiens [18],55
same,IC50,[19],56100 nM
same,IC50,[20],57.2 nM
same,Ratio IC50,Homo sapiens [21],970
same,inhibition (INH),Mus musculus [24],43.55%
same,IC50,[25],17900 nM
same,IC50,[26],3630 nM
same,Ratio IC50,Homo sapiens [28],891
same,IC50,[29],64000 nM
same,Ratio IC50,Homo sapiens [30],85
same,Activity,[31],Non-Toxic
same,Ratio IC50,Homo sapiens [32],31
same,IC50,[33],58800 nM
same,Activity,[34],Non-Toxic
same,IC50,[35],71000 nM
same,Activity,Mus musculus [36],32.5%
same,Ratio IC50,Homo sapiens [38],1080
CC(=O)c1cccc2nc(Oc3ccc4c(c3)COB4O)ccc12,IC50,[39],3.05 nM
same,inhibition (INH),Mus musculus [24],39.56%
